# Screening data: PubChem BioAssay, several laboratories
# A selection: hits, their analogues and other compounds. The true share with any hit is near 3%.
# UBC13 inh – UBC13 polyubiquitin chain formation inhibitors, primary screen, biochemical, TR-FRET, uHTS | Ubiquitin-conjugating enzyme E2 N (Homo sapiens), P61088 | inhibition, % at 20 µM | hit rate 0.47% among 330,000; in the data active = inhibition above about 45%, passing the limit was not always enough
# UCH37 DUB inh – inhibitors of human UCH37 deubiquitinase, primary screen, biochemical, Ub-AMC cleavage, fluorescence | Ubiquitin carboxyl-terminal hydrolase isozyme L5 (Homo sapiens), Q9Y5K5 | purified proteasome/UCH37 | inhibition, % (concentration not given with the values) | hit rate 0.33% among 330,000 | AID 588478, 2011;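 active = mean inhibition over replicate wells above about 20%, limit read from the data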;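 note: 0% = compound-free wells with enzyme and 100% = wells lacking proteasome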
#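 Material: human UCH37 enzyme supplied as purified proteasome complex. Measure: % inhibition of Ub-AMC cleavage fluorescence. Medium: pH 7.4 Tris-HCl (50 mM) with ovalbumin, ATP-MgCl2, DTT. Times: 30 min preincubation with enzyme, 25 min cleavage at room temperature. Detection: AMC fluorescence intensity at 355/460 nm.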
# MEKK2 WT-MEK5 – modulators of MEK5 binding to wildtype MEKK2, primary screen, biochemical, multiplex bead flow cytometry, Alexa488-MEK5. Mitogen-activated protein kinase kinase kinase 2 (Homo sapiens), Q9Y2U5. hit rate 1.1% among 290,000. Alexa488-MEK5 binding to MEKK2 WT; actives lie on both sides. binding response (% of control), % at 10 µM; in the data active = binding response below about 67% or above about 130%
# MEKK3 PB1 HTS – modulators of MEKK3-MEK5 PB1 binding, primary screen, biochemical, wildtype MEKK3, multiplex bead flow cytometry, Alexa488-MEK5 | AID 1529, 2009 | hit rate 1.4% among 290,000 | bead-based flow cytometry, Alexa488-MEK5 binding to MEKK3; actives lie on both sides; 0 = blocked by unlabeled MEK5, 100 = vehicle | Mitogen-activated protein kinase kinase kinase 3 (Homo sapiens), Q99759 | binding response (% of control), % at 10 µM;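 active = binding response more than 3 SD above or below the average of its plate-row segment, actives on both sides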;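 note: Alexa488 bead fluorescence after subtracting the streptavidin-only scavenger bead signal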
# Target sequence (Q99759 whole entry, looked up): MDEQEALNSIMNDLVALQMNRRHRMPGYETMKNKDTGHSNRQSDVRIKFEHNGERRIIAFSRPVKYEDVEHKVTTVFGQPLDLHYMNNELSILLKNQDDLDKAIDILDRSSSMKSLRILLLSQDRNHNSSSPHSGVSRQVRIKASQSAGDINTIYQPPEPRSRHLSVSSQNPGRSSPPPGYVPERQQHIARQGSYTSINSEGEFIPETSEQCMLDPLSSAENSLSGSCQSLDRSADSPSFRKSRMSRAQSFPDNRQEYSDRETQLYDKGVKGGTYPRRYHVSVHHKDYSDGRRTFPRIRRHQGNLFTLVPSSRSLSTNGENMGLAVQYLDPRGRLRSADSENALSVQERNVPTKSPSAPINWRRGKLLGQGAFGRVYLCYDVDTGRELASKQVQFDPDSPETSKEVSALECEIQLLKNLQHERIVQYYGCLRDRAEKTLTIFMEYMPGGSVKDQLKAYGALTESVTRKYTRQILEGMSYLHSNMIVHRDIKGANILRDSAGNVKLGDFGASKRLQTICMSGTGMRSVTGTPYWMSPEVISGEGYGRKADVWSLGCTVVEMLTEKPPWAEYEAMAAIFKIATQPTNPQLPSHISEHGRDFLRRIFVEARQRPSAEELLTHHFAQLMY
# MEKK2mut PB1 HTS – MEK5 binding signal on mutant MEKK2 PB1, primary screen, biochemical, multiplex bead flow cytometry, Alexa488-MEK5. hit rate 0.35% among 290,000. Alexa488-MEK5 binding to MEKK2 mutant. percent response, % at 10 µM; in the data active = percent response above about 24%, passing the limit was not always enough
# Apaf1 inhib – inhibitors of human Apaf-1 apoptosome, primary screen, biochemical, DEVD-Rh110 fluorescence, uHTS. reconstituted apoptosome caspase-3 activity. inhibition, % at 20 µM. hit rate 0.71% among 330,000; active = inhibition of at least 40% at 20 µM;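 note: plate controls were DMSO wells for no effect and DEVD-CHO caspase inhibitor wells for full effect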
#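 System: Apoptosome proteins | Medium: Hepes pH 7.5 with detergent and BSA | Also added: Cytochrome c trigger plus (Z-DEVD)2-Rh110 caspase-3 substrate | Incubation: 30 min compound preincubation, 50 min activation, room temperature | Detection: Rhodamine 110 fluorescence at Ex 480/Em 540 nm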
# MEKK2wt confirm – modulators of MEK5 binding to wildtype MEKK2, confirmation, biochemical, single concentration, multiplex bead flow cytometry; Alexa488-MEK5 binding to MEKK2 WT; actives lie on both sides; binding response (% of control), % at 10 µM; shares compounds with MEKK3 PB1 HTS; AID 1892, 2009; hit rate 2.4% among 5,900; in the data active = binding response below about 16% or above about 210%; inactive = in between
# MEKK2mut confirm – mutant MEKK2 PB1-MEK5 binding signal retest – biochemical, single concentration, multiplex bead flow cytometry, confirmation; AID 1893, 2009; shares compounds with MEKK3 PB1 HTS; Alexa488-MEK5 binding to MEKK2 mutant; percent response, % at 10 µM; hit rate 2% among 5,900; in the data active = percent response mostly above about 71%, no sharp cut-off; inactive = mostly below about 38%;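 note: higher means compound restores mutant binding toward wildtype level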
# MEKK3 confirm – MEKK3 wild-type PB1 binding to MEK5, inhibitors, confirmation, biochemical, bead multiplex flow cytometry, single concentration, wildtype | shares compounds with MEKK3 PB1 HTS | Alexa488-MEK5 binding to MEKK3; hits give low values | binding response (% of control), % at 10 µM | hit rate 1.8% among 5,900;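 active = binding response below 72% of control, or above a set upper limit, though filed actives all read lower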;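 note: 100% = DMSO only wells and 0% = binding blocked by excess unlabeled MEK5; lower values mean stronger disruption of MEK5 binding to MEKK3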
# * hit, by the source's call; . = not tested or not shown; [ ] = remark or other dose.
SMILES,UBC13 inh,UCH37 DUB inh,MEKK2 WT-MEK5,MEKK3 PB1 HTS,MEKK2mut PB1 HTS,Apaf1 inhib,MEKK2wt confirm,MEKK2mut confirm,MEKK3 confirm
CC(C)CN(C(=O)COC(=O)C12CC3CC(CC(O)(C3)C1)C2)C1CCS(=O)(=O)C1 (centres undefined),1,0,0.0*[inhibitor],0.0*[inhibitor],-17,6,101,-6,100
CN(C)S(=O)(=O)c1ccc(C(=O)Nc2ccc(F)cc2F)cc1,1,3,103,102,6,-2,.,.,.
O=C(Cn1cnc2ccccc21)N/N=C/c1cccs1,-7,.,100,129*,2,0,105,-2,103
CC1(c2nnc(Cc3ccccc3)o2)CC(c2ccc(C#N)cc2)=NO1 (centres undefined),4,-1,103,102,1,11,.,.,.
CC(C)(C)NCC(O)c1ccc(O)c(CO)c1 (centres undefined),.,.,111,104,4,.,.,.,.
COC(=O)c1cccc(-n2c(C)cc(C=O)c2C)c1,4,3,105,127,0,5,.,.,.
CN(C)CCCN(C(=O)c1ccc(S(=O)(=O)N2CCc3ccccc32)cc1)c1nc2ccc(F)cc2s1,32,3,166*,101,25*,12,186,50,107
COc1cc(C=NNC(=O)C2c3ccccc3Oc3ccccc32)ccc1O,.,-1,.,.,.,.,.,.,.
CN(C)C(/C=C/Nc1ccc(Br)cc1)=C(C#N)C#N,-4,1,103,103,8,0,.,.,.
Cc1sc(N/N=C/c2ccco2)nc1-c1ccccc1,-11,.,98,131*,-1,30,106,5,103
Cc1nc(N2CCCCC2C)c2c(C)c(C(=O)Nc3ccccc3C(F)(F)F)sc2n1 (centres undefined),40,-49,96,103,-4,14,.,.,.
Oc1[nH]c2c(Cl)cc(Cl)cc2c1N=NC(=S)NCC1CCCO1 (centres undefined),-43,9,81,98,14,2,.,.,.
COCCCNC(=O)c1ccc2c(c1)OCO2,6,5,73,67*[inhibitor],-7,-2,100,-3,103
O=C(Nc1nncs1)c1ccc(S(=O)(=O)c2ccccc2)cc1,0,3,119,123*,6,-8,105,0,107
Cc1n[nH]c(=S)n1-c1cccc(Cl)c1,4,4,101,74*[inhibitor],-2,0,107,2,107
CCCN1C(=O)/C(=C/c2ccncc2)SC1=S,7,10,105,111,5,8,.,.,.
CCc1ccccc1NC(=O)CN(C)C(=O)Cn1ncc(Cl)c(Cl)c1=O,.,2,108,133*,1,.,106,0,106
Cc1ccc(CNC(=O)Cn2c(=O)n(CC(=O)N3CCCCC3)c(=O)c3sccc32)cc1,0,2,103,101,-1,-14,.,.,.
CCN(CCNCC(O)COCc1ccc(Cl)cc1)c1cccc(C)c1 (centres undefined),29,1,159*,112,20,-13,128,18,105
